Experimental data: article PMC4616004 (International journal for parasitology, 2008)
Read-outs that look alike come from different tables or passages of the source.

Key:
[1] = test system: Pf lipase (Pseudomonas fluorescens lipase); experiment: fluorescent esterase assay; assay type: biochemical; details: pH 6.8, 25 °C, 1 mM MgCl2
Method in brief: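 Commercial lipase, stored in glycerol-containing buffer at −20 °C, was used at 4.6 nM final. Acetyl, propionyl or butyryl 4-methylumbelliferyl esters were freshly diluted in ice-cold buffer (137 mM NaCl, 2.7 mM KCl). Reactions ran at 25 °C, with fluorescence (Ex 355, Em 444) read every minute and converted via a 4-methylumbelliferone standard curve. No-protein backgrounds were subtracted, and 10-min points were used. Km came from non-linear fits of duplicate/triplicate reactions.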

[2] = target: T1, MBP-CpHDAC3 (recombinant CpHDAC3) (Cryptosporidium parvum, UniProt Q5CPX0); experiment: Fluor de Lys fluorogenic deacetylase assay; assay type: biochemical
T1 sequence (Q5CPX0 1-973): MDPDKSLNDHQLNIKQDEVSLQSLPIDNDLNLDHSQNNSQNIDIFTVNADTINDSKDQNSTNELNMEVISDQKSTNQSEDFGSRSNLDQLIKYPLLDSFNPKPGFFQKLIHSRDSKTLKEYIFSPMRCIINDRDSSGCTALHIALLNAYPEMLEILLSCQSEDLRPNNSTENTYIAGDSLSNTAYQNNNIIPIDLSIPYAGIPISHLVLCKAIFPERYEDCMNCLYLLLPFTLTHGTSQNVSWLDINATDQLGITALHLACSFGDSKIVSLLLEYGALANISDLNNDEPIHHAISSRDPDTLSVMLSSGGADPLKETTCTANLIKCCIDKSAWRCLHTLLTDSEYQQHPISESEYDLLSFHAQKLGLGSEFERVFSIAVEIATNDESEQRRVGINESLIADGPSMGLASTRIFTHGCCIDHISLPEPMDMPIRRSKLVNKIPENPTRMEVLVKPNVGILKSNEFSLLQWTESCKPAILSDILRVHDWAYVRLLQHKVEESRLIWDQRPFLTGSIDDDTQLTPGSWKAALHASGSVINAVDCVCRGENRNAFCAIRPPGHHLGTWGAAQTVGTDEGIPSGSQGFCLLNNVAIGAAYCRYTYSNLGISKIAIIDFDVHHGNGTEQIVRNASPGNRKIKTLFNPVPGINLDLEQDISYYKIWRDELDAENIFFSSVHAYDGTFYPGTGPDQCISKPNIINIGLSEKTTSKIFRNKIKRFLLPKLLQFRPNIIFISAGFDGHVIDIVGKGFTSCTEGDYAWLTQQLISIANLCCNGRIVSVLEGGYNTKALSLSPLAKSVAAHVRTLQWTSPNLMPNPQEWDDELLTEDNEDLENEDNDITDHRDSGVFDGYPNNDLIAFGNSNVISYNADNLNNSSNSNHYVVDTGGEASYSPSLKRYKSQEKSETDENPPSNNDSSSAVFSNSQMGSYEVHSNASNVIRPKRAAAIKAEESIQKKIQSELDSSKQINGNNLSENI

[3] = target: T1, MBP-CpHDAC3 (recombinant CpHDAC3); experiment: Fluor de Lys fluorogenic deacetylase assay; assay type: biochemical; details: pH 8.1, 20 °C, 1 mM MgCl2
[4] = substrate: CC(=O)Oc1ccc2c(C)cc(=O)oc2c1; experiment: fluorescent esterase assay; assay type: biochemical, Cryptosporidium parvum; details: pH 6.8, 25 °C, 1 mM MgCl2
[5] = substrate: CCC(=O)Oc1ccc2c(C)cc(=O)oc2c1; experiment: fluorescent esterase assay; assay type: biochemical, Cryptosporidium parvum; details: pH 6.8, 25 °C, 1 mM MgCl2

For CC(=O)Oc1ccc2c(C)cc(=O)oc2c1 [4-methylumbelliferyl-acetate], the Km ([1]; read-out: Acetyl esterase / Km) was 230 ± 48 µM.

In the case of CCCC(=O)Oc1ccc2c(C)cc(=O)oc2c1 [4-methylumbelliferyl-butyrate], the Km ([1]; read-out: Butyryl esterase / Km) is reported as 260 ± 30 µM.

CCC(=O)Oc1ccc2c(C)cc(=O)oc2c1 [4-methylumbelliferyl-propionate] was tested, and the Km ([1]; read-out: Propionyl esterase / Km) was 710 ± 390 µM.

For Cn1cc(C(=O)Cc2ccccc2)cc1C=CC(=O)NO [APHA 8], the IC50 [2] was 0.31 ± 0.0012 µM.

With C=C[C@@H](O)[C@@H]1O[C@H]1/C=C/[C@@H]1O[C@H]1[C@@H](C)O [Depudecin] the IC50 [2] was 0.086 ± 0.0024 µM.

CC(/C=C/C(=O)NO)=C\[C@@H](C)C(=O)c1ccc(N(C)C)cc1 [Trichostatin A] was tested, and the IC50 [2] was 0.018 ± 0.0013 µM.

In the case of O=C(CCCCCCC(=O)Nc1ccccc1)NO [Vorinostat], the IC50 [2] is reported as 0.089 ± 0.0079 µM.

Molecule Fluor de Lys substrate has a Km [3] of 61 ± 3.4 µM.

B1: MBP-CpHDAC3 (recombinant CpHDAC3) (Cryptosporidium parvum Iowa II) (protein)
chain: T1 sequence (Q5CPX0 1-973)
With B1 the Km [4] was 89 ± 18 µM, the kcat [4] was 0.01 ± 0.00089 s⁻¹ and the Km [5] was 77 ± 30 µM. For the same molecule, the kcat [5] was 0.00058 ± 9.2e-05 s⁻¹.
